GPR7 antagonist – human neuropeptides B/W receptor 1 antagonism. GPR7-expressing cells, fluorescence antagonist assay. actives 1.1% (n = 290,000). inhibition, % at 4.4 µM; in the data active = inhibition above about 16%, passing the limit was not always enough;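 also: cells stimulated with the agonist NPW; 0% = agonist with vehicle and 100% = vehicle without agonist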
GalR3 antagonist – blocks the human galanin receptor 3; actives 0.44% (n = 360,000); AID 651719; O60755; inhibition, % at 3 µM; HEK293 GalR3-CNG cAMP membrane potential fluorescence; galR3 body fused to GalR1 C-terminus;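 active = inhibition above the screen-wide average plus 3 SD, cut at about 13% in these data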;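 also: forskolin and galanin both at EC90 stimulate the cells; cAMP rise reported by CNG channel membrane potential dye signal; 0% = forskolin plus galanin with DMSO and 100% = forskolin alone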
CHO parental Ca – signal in parental CHO cells, OX1R antagonist counter-screen; parental CHO-K1, ATP-induced calcium, Fluo-8 fluorescence; inhibition, % at 5.6 µM; actives 0.63% (n = 330,000);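 active = inhibition above that plate's mean sample inhibition plus 3 SD, cut at about 26% in these data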;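 also: 0% = ATP-challenged DMSO wells and 100% = DMSO wells without ATP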
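Assay system – parental CHO cells · Reagent – ATP stimulus · Detection – intracellular calcium via Fluo-8 no-wash fluorescent dye · Evaluation – percent inhibition of ATP-evoked calcium rise, normalized to controls · Controls – ATP wells versus no-ATP DMSO wells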
OX1R antag-1 – blocks the human orexin 1 receptor | O43613 | CHO/OX1R cells, Fluo-8 calcium fluorescence, orexin A | inhibition, % at 5 µM | actives 0.43% (n = 330,000);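 active = inhibition above its plate's threshold, mean inhibition of all tested compounds on the plate plus 3 SD, cut at about 37% in these data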;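 also: 0% = orexin A challenge wells and 100% = SB-334867-A antagonist wells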
Target sequence (O43613 whole entry, looked up): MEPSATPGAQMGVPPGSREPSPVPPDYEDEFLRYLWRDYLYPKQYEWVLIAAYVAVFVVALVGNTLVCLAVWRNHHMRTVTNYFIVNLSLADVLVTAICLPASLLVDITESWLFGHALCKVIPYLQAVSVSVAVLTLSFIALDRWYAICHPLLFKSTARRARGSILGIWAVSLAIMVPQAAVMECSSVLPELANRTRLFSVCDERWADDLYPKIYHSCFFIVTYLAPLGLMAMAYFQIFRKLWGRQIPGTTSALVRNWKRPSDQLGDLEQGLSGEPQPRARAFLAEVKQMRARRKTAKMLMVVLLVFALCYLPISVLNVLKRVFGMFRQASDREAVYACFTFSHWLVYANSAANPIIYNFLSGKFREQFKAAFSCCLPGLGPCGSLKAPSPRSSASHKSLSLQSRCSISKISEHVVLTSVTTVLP
OX1R antag-2 – OX1R (human) antagonism. AID 485270. OX1R-expressing cells, FRET antagonist read-out. inhibition, % at 6.6 µM. O43613. actives 1.8% (n = 330,000); in the data active = inhibition mostly above about 38%, no sharp cut-off; inactive = mostly below about 40%;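 also: 0% = agonist challenge alone and 100% = reference antagonist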
OX1R HTRF conf – OX1R (human) antagonism, HTRF confirmed; inhibition, % at 6.6 µM; shares compounds with OX1R antag-2; AID 492964; OX1R-expressing cells, HTRF antagonist assay; actives 49% (n = 1,800); in the data active = inhibition above about 55%;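 also: CHO cells expressing OX1R stimulated with orexin A at about EC80; 0% = agonist challenge alone and 100% = reference antagonist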
CHO-K1 HTRF cnt – counter-screen: parental CHO-K1 HTRF response; shares compounds with OX1R antag-2; inhibition, % at 6.6 µM; AID 493232; actives 48% (n = 1,800); parental CHO-K1 cells, HTRF counterscreen; in the data active = inhibition above about 17%;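 also: 0% = agonist challenge with vehicle and 100% = vehicle alone without agonist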
The depositor's hits bear a star; . = no result given. Sampled rows, rich in hits. Any-hit rate of the full collection: about 3.1%.

SMILES | GPR7 antagonist | GalR3 antagonist | CHO parental Ca | OX1R antag-1 | OX1R antag-2 | OX1R HTRF conf | CHO-K1 HTRF cnt
O=C(NCc1ccccc1Cl)C1CCCN(S(=O)(=O)c2cccc3nsnc23)C1 (stereo unspecified) | -4 | -4 | -29 | -4 | 20 | . | .
COc1ccc(C[C@H]2CN3C(=NC[C@@H]3C(C)C)N2CCNC(=O)CCC2CCCCC2)cc1 | 9 | -5 | -26 | -20 | 31 | . | .
Cc1cc(C)n2[nH]c(=O)c(N=Nc3ccccc3)c2n1 | 6 | -1 | -1 | -10 | 188* | 46 | 86*
Cc1ccc(OCC(=O)Oc2cccc(C)c2C)cc1 | -16 | 1 | -4 | -11 | 5 | . | .
Nc1nnc(-c2cccc([N+](=O)[O-])c2)s1 | -6 | 0 | -6 | -4 | 111* | 35 | 40*
CC(=O)Oc1cccc2c1C(=O)c1c(OC(C)=O)cc(C(=O)O)cc1C2=O | -8 | 0 | 5 | -7 | 95* | 56* | 112*
Cc1ccc(Nc2ncnc3c2oc2ccccc23)cc1 | -8 | -5 | -6 | -15 | 54 | . | .
CCN=C(N/N=C/c1ccc([N+](=O)[O-])cc1)SC | 18 | -1 | 5 | -26 | 88* | 37 | 51*
O=C(C1CCCO1)N1CCN(S(=O)(=O)c2cccc3nsnc23)CC1 (stereo unspecified) | -5 | -5 | -8 | -12 | 96* | 41 | 56*
COC(=O)C1=C(C)N(Cc2cccc(C(F)(F)F)c2)C(=NCc2ccc(C(F)(F)F)cc2)NC1c1ccccc1C(F)(F)F (stereo unspecified) | . | -7 | . | . | . | . | .
CCN1C(=O)c2cccc3c(S(=O)(=O)NCc4cccnc4)ccc1c23 | -6 | 1 | -2 | -7 | 77* | 30 | 14
NC(=O)C1CCN(C(=O)c2cc3ccccc3cc2O)CC1 | . | -4 | -6 | -10 | 24 | . | .
Oc1nc(Nc2ccc(F)cc2)sc1/C=C1\C=Nc2ccccc21 | 6 | -8 | 2 | 23 | 93* | 23 | -1
COC(=O)C1=C(C)N(Cc2cccc(C(F)(F)F)c2)C(=NCc2ccc(OC)cc2)NC1c1ccccc1C(F)(F)F (stereo unspecified) | . | -6 | . | . | . | . | .
COc1cccc(CNc2nc3cc(-c4cccc(C(=O)NCCO)c4)sc3c(=O)n2C)c1 | . | -6 | . | . | . | . | .
O=C1C=C(c2ccc(-c3ccccc3)c(F)c2)C[C@@H](c2ccc(Cl)cc2)C1 | . | -3 | -7 | 1 | 3 | . | .
CC1(C)Cc2c(sc(NC(=O)c3ccc(S(=O)(=O)N4CCCCCC4)cc3)c2C#N)C(C)(C)N1 | -8 | -2 | -6 | -5 | -1 | . | .
CCNc1ccc(C(=O)OCC(=O)N2CCCC2)cc1[N+](=O)[O-] | 3 | -9 | -4 | -18 | 140* | 34 | 56*
CCN(CC)CCNC(=O)C(=O)NCC1OCCN1S(=O)(=O)c1ccc([N+](=O)[O-])cc1 (stereo unspecified) | 3 | -5 | 1 | -6 | 92* | 41 | 64*
O=C(COC(=O)CCC(=O)c1cccs1)Nc1ccc(S(=O)(=O)N2CCOCC2)cc1 | -2 | -3 | 10 | -4 | 7 | . | .
CN(c1ccccc1)S(=O)(=O)c1cccc(NS(=O)(=O)c2ccc(/C=C/C(=O)O)cc2)c1 | -18 | -2 | 10 | -8 | 21 | . | .
CCCCS(=O)(=O)N1CCCc2nc(-c3ccc(OC)cc3)ccc21 | . | -8 | . | . | . | . | .
O=C(O)Cc1ccc(NC(=O)c2ccc3c(c2)C(=O)N(CC2CCCO2)C3=O)cc1 (stereo unspecified) | 1 | 1 | -14 | -3 | 79* | 43 | 43*
CSc1cccc(NC(=O)/C=C/c2cccc(Cl)c2)c1 | -1 | -7 | -11 | -1 | 78* | 71* | 15
O=C(c1ccc(F)cc1)N1CCN(C(=O)c2ccc([N+](=O)[O-])cc2)CC1 | 0 | -5 | -6 | -23 | 86* | 44 | 34*
O=[N+]([O-])c1cc(Br)c2c(c1)CCN2 | . | 1 | . | . | . | . | .
COc1cc2c(cc1OC)-c1c(OC)c(OC)cc3ccnc(c13)C2=O | -15 | 1 | -7 | -11 | 80* | 47 | 26*
Cc1n[nH]c(=S)n1/N=C/c1ccccc1 | -5 | 1 | -7 | 1 | 11 | . | .
Cc1cccn2cc(-c3cccc(NC(=O)c4cccs4)c3)nc12 | 3 | -6 | -24 | -4 | 111* | 93* | -1
